Tests used:
[1] = system: Simian immunodeficiency virus; test: Concentration required to inhibit the viral (SIV mac251) cytopathic effect by 50% in MT-4 cells.; assay type: functional, organism-based, MT4
Outline: (§1)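 Virus-infected MT-4 cells cultured with serial compound dilutions; viability measured 5 days after infection by MTT tetrazolium colorimetric read-out. The value is the concentration protecting 50% of cells from viral cytopathic effect. Averages ± SD from at least two independent experiments. HIV-2 and SIV stocks came from infected MT-4 culture supernatants.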

[2] = system: Human immunodeficiency virus 1; test: Concentration required to inhibit the viral (HIV-1 IIIB strain) cytopathic effect by 50% in MT-4 cells.; assay type: functional, organism-based; conditions: Human immunodeficiency virus 1, MT4; outline: as §1
MT4 = test: Concentration that reduced the MT-4 cell viability by 50%.; assay type: functional, Homo sapiens
Outline: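 Mock-infected MT-4 cells, run in parallel with the antiviral assay, were exposed to compound. Viability on day 5 was read by MTT colorimetry. The value is the concentration lowering viability by 50%. Averages ± SD from at least two independent experiments.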

[3] = system: Human immunodeficiency virus 1; test: Concentration required to inhibit the viral (HIV-1 NL4.3 strain) cytopathic effect by 50% in MT-4 cells.; assay type: functional, organism-based; conditions: Human immunodeficiency virus 1, MT4; outline: as §1
[4] = system: Human immunodeficiency virus 2; test: Concentration required to inhibit the viral (HIV-2 ROD) cytopathic effect by 50% in MT-4 cells.; assay type: functional, organism-based, MT4; outline: as §1
[5] = system: Human immunodeficiency virus 1; test: Concentration required to inhibit the viral (HIV-1 NNRTI resistant strain) cytopathic effect by 50% in MT-4 cells.; assay type: functional, organism-based; conditions: Human immunodeficiency virus 1, MT4
Outline: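 MT-4 cells infected with HIV-1(III_B)-derived strain S0561945 (K103N + Y181C RT mutations, NNRTI-resistant). Cultured with varying compound concentrations; viability read on day 5 post-infection by MTT tetrazolium colorimetry. Value is the concentration giving 50% protection against virus-induced cytopathic effect. Cytotoxicity measured in parallel on mock-infected cells at day 5. Averages ± SD from at least two independent experiments.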

[6] = Simian immunodeficiency virus, mac251, MT4
[7] = Human immunodeficiency virus 2, MT4

Row | Structure (SMILES) | IC50 [1, 6] [µM] | IC50 [2] [µM] | CC50 (MT4; Homo sapiens, MT4) [µM] | IC50 [3] [µM] | IC50 [4, 7] [µM] | IC50 [5] [µM] | IC50 ([1]; mt4) [µM] | CC50 (MT4) [µM] | IC50 ([4]; mt4) [µM]
1 | CSc1ccc(NN2C(S)=NC(C)C2c2ccccc2)cc1 (centres undefined) | > 53 | > 53 | 53 | > 53 | > 53 | – | – | – | –
2 | COC(=O)C1C(C)N=C(S)N1Nc1cccc(Cl)c1 (centres undefined) | > 190 | > 190 | 190 | > 190 | > 190 | – | – | – | –
3 | COC(=O)c1cccc(C2C(C)N=C(S)N2Nc2cccc(Cl)c2)c1 (centres undefined) | > 67.4 | > 67.4 | 67.4 | > 67.4 | > 67.4 | – | – | – | –
4 | CC1N=C(S)N(Nc2cccc([N+](=O)[O-])c2)C1c1ccccc1 (centres undefined) | 7.54 | 7.29 | 48.3 | 11.2 | > 48.3 | 42.2 | – | – | –
5 | Clc1cccc(Nn2cnc3c2CCCC3)c1 | – | – | – | – | – | – | > 67.3 | 67.3 | > 67.3
6 | Cc1nc(SCc2ccccc2)n(Nc2cccc(Cl)c2)c1-c1ccccc1 | > 39.7 | > 39.7 | 39.7 | > 39.7 | > 39.7 | – | – | – | –
7 | Cc1c(-c2ccccc2)nc(S)n1Nc1cccc(Cl)c1 | > 50 | > 50 | 50 | > 50 | > 50 | – | – | – | –
8 | Cc1cccc(NN2C(S)=NC(C)C2c2cccc(C(=O)O)c2)c1 (centres undefined) | > 187 | > 187 | 187 | > 187 | > 187 | – | – | – | –
9 | CC1N=C(S)N(Nc2ccccc2)C1C (centres undefined) | > 181 | > 181 | 181 | > 181 | > 181 | – | – | – | –
10 | COc1ccc(-c2c(C)nc(S)n2Nc2cccc(Cl)c2)cc1 | 10.1 | > 38.7 | 38.7 | > 38.7 | > 38.7 | > 38.7 | – | – | –
11 | Cc1cccc(Nn2cnc(C)c2C)c1 | > 312 | > 312 | 312 | > 312 | > 312 | – | – | – | –
12 | CC1N=C(S)N(Nc2cccc(Cl)c2)C1c1cccc(C(N)=O)c1 (centres undefined) | > 42.2 | > 42.2 | 42.2 | > 42.2 | > 42.2 | – | – | – | –
13 | CC1N=C(S)N(Nc2cccc(Cl)c2)C1C (centres undefined) | > 259 | > 259 | 259 | > 259 | > 259 | – | – | – | –
14 | Cc1ncn(Nc2cccc(Cl)c2)c1C | – | – | – | – | – | – | > 214 | 214 | > 214
15 | Cc1nc(S)n(Nc2ccc(Cl)cc2)c1-c1ccccc1 | > 134 | > 134 | 134 | > 134 | > 134 | – | – | – | –
16 | CC1N=C(S)N(Nc2cccc(Cl)c2)C1C(=O)O (centres undefined) | > 266 | > 266 | 266 | > 266 | > 266 | – | – | – | –
17 | Cc1cccc(NN2C(S)=NC(C)C2c2cccc(C#N)c2)c1 (centres undefined) | > 45.6 | > 45.6 | 45.6 | > 45.6 | > 45.6 | – | – | – | –
18 | Cc1ncn(Nc2ccccc2)c1-c1ccccc1 | > 52.2 | – | 52.2 | – | > 52.2 | – | – | – | –
19 | Cc1cccc(NN2C(S)=NC(C)C2C)c1 (centres undefined) | > 360 | > 360 | 360 | > 360 | > 360 | – | – | – | –

Row | Structure (SMILES) | IC50 [1, 6] [µM] | IC50 [2] [µM] | CC50 (MT4; Homo sapiens, MT4) [µM] | IC50 [3] [µM] | IC50 [4, 7] [µM] | IC50 [5] [µM] | IC50 ([1]; mt4) [µM] | CC50 (MT4) [µM] | IC50 ([4]; mt4) [µM]
20 | Cc1nc(S)n(Nc2cccc(Cl)c2)c1-c1ccc(Br)cc1 | > 33.2 | > 33.2 | 33.2 | > 33.2 | > 33.2 | – | – | – | –
21 | CC1N=C(S)N(Nc2cccc(Cl)c2)C1c1cccc(C(=O)O)c1 (centres undefined) | > 120 | > 120 | 120 | > 120 | > 120 | – | – | – | –
22 | COC(=O)C1N=C(S)N(Nc2cccc(Cl)c2)C1C (centres undefined) | > 48.8 | > 48.8 | 48.8 | > 48.8 | > 48.8 | – | – | – | –
23 | CSc1nc(C)c(-c2ccccc2)n1Nc1cccc(Cl)c1 | > 42.1 | > 42.1 | 42.1 | > 42.1 | > 42.1 | – | – | – | –
24 | CC1N=C(S)N(Nc2ccccc2)C1c1ccccc1 (centres undefined) | > 191 | > 191 | 191 | > 191 | > 191 | – | – | – | –
25 | Cc1nc(S)n(Nc2ccc(F)cc2)c1-c1ccccc1 | > 220 | > 220 | 220 | > 220 | > 220 | – | – | – | –
26 | COC(=O)c1c(C)ncn1Nc1cccc(Cl)c1 | > 107 | > 107 | 107 | > 107 | > 107 | – | – | – | –
27 | SC1=NC2CCCCC2N1Nc1cccc(Cl)c1 (centres undefined) | > 126 | > 126 | 126 | > 126 | > 126 | – | – | – | –
28 | Cc1ncn(Nc2cccc(Cl)c2)c1-c1cccc(C(N)=O)c1 | > 260 | > 260 | 260 | > 260 | > 260 | – | – | – | –
29 | COc1cccc(Nn2cnc(C)c2-c2ccccc2)c1 | > 34.4 | > 34.4 | 34.4 | > 34.4 | > 34.4 | – | – | – | –
30 | Cc1cc(C)cc(Nn2cnc(C)c2-c2ccccc2)c1 | > 20.4 | – | 20.4 | – | > 20.4 | – | – | – | –
31 | Cc1ncn(Nc2cccc(Cl)c2)c1-c1cccc(C(=O)O)c1 | > 161 | > 161 | 161 | > 161 | > 161 | – | – | – | –
32 | CCc1ccc(NN2C(S)=NC(C)C2c2ccccc2)cc1 (centres undefined) | > 34.5 | > 34.5 | 34.5 | > 34.5 | > 34.5 | – | – | – | –
33 | CC1N=C(S)N(Nc2cc(Cl)ccc2Cl)C1c1ccccc1 (centres undefined) | > 147 | > 147 | 147 | > 147 | > 147 | – | – | – | –
34 | COC(=O)c1cccc(-c2c(C)ncn2Nc2cccc(Cl)c2)c1 | > 33.1 | > 33.1 | 33.1 | > 33.1 | > 33.1 | – | – | – | –
35 | Cc1cccc(Nn2cnc(C)c2-c2cccc(C(N)=O)c2)c1 | > 162 | > 162 | 162 | > 162 | > 162 | – | – | – | –
36 | Cc1cccc(Nn2cnc(C)c2-c2cccc(C#N)c2)c1 | > 44.7 | > 44.7 | 44.7 | > 44.7 | > 44.7 | – | – | – | –
37 | Cc1ncn(Nc2ccccc2)c1C | > 351 | > 351 | 351 | > 351 | > 351 | – | – | – | –
38 | CCc1ncn(Nc2cccc(C)c2)c1-c1ccccc1 | > 27.9 | > 27.9 | 27.9 | > 27.9 | > 27.9 | – | – | – | –
